From PubChem BioAssay AID493236 (Broad Institute, 2011)
Results filed as inconclusive are left out. The source made the active and inactive calls.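 The calls were made as follows: active = luminescence cut by more than half of the full-inhibition control window in a dose series; inconclusive = no clear call, values can overlap the other calls; inactive = signal rising instead of falling, or the rest.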

What follows are molecules tested on proteasome chymotrypsin-like activity (human) (assay: proteasome chymotrypsin-like activity inhibitors, dose response, counter-screen for HIF pathway activator project, cell-based, U2OS, luminescence, dry powder, set 4 (AID 493236)). Details: U2OS cells, Proteasome-Glo chymotrypsin luminescence; series mostly up to 38 µM.
Outline: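 Times: 24 h plating, 4 h compound, 2 h reagent / System: U2OS cells / Quantity: 2,500 U2OS cells per well / Technique: Proteasome-Glo luminescence / Repeats: each compound tested in duplicate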
`c1ccc(-c2nnc(-c3ccccn3)nc2N2CCC(c3ccccc3)C2)cc1` (stereo not given) was tested, and the outcome was “inactive”.
In the case of `c1ccc(-c2nnc(-c3ccccn3)nc2NCC2CC2)cc1`, the outcome is reported as “inactive”.
For `C[C@@H](Nc1nc(-c2ccccn2)nnc1-c1ccccc1)c1ccccc1`, the outcome was “inactive”.
`CC1CN(Cc2ccc(O)c3ncccc23)CC(C)O1` (stereo not given) was tested, and the outcome was “inactive”.
With `O=C(NCCCO)c1cc(-c2ccccc2)on1` the outcome was “inactive”.
With `Cc1ccc(CNc2nc(-c3ccccn3)nnc2-c2ccccc2)cc1C` the outcome was “inactive”.
With `Cc1cccc(Nc2nc(-c3ccccn3)nnc2-c2ccccc2)n1` the outcome was “inactive”.
In the case of `O=C(NCCCN1CCOCC1)c1cc(-c2ccccc2)on1`, the outcome is reported as “inactive”.
For `Oc1ccc(CN2CCc3ccccc3C2)c2cccnc12`, the outcome was “inactive”.
In the case of `CN1CCN(C(=O)c2cc(-c3ccccc3)on2)CC1`, the outcome is reported as “inactive”.
In the case of `COc1cccc(CNc2nc(-c3ccccn3)nnc2-c2ccccc2)c1`, the outcome is reported as “inactive”.
In the case of `Cc1cccc(CNC(=O)c2cc(-c3ccccc3)on2)c1`, the outcome is reported as “inactive”.
In the case of `Cc1cccc(CNc2nc(-c3ccccn3)nnc2-c2ccccc2)c1`, the outcome is reported as “inactive”.
In the case of `CCCCNC(=O)c1cc(-c2ccccc2)on1`, the outcome is reported as “inactive”.
With `c1ccc(CCNc2nc(-c3ccccn3)nnc2-c2ccccc2)cc1` the outcome was “inactive”.
`c1ccc(-c2ccc(CNc3nc(-c4ccccn4)nnc3-c3ccccc3)cc2)cc1` was tested, and the outcome was “inactive”.
`CC(C)(C)CCNc1nc(-c2ccccn2)nnc1-c1ccccc1` was tested, and the outcome was “inactive”.
For `OCC1CCN(c2nc(-c3ccccn3)nnc2-c2ccccc2)CC1`, the outcome was “inactive”.
For `c1ccc(-c2nnc(-c3ccccn3)nc2N2CCC(C3CCCCC3)C2)cc1` (stereo not given), the outcome was “inactive”.
In the case of `c1ccc(-c2nnc(-c3ccccn3)nc2NCCc2ccccn2)cc1`, the outcome is reported as “inactive”.
